Laboratory results from ChEMBL document CHEMBL1135898, “Synthesis and antimycobacterial activity of 6-arylpurines: the requirements for the N-9 substituent in active antimycobacterial purines” (J Med Chem, 2002).
In brackets after ≈: the same amount, converted by molar mass.

How the values were obtained:
[1] = tested on: Mycobacterium tuberculosis; experiment: Antibacterial activity against Mycobacterium tuberculosis H37Rv in BACTEC 12B medium using microplate alamar blue assay; assay type: functional
Procedure, shortened: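 MIC against M. tuberculosis H37Rv (ATCC 27294) by microplate alamar blue assay (MABA) in BACTEC 12B medium; compounds reaching ≥90% inhibition in the primary screen were re-tested at lower concentrations. MIC defined as minimum concentration giving 90% inhibition of growth; rifampin reference.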

[2] = tested on: K562; experiment: Cytostatic activity against chronic myelogenous leukemia cells (K-562) based on its ability to inhibit [3H]thymidine incorporation.; assay type: functional, cell-based; conditions: Homo sapiens
Procedure, shortened: (§1)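 K-562 chronic myelogenous leukemia cells; cytostatic effect read as inhibition of [3H]thymidine incorporation. Reported as percent inhibition at 10 μg/mL, with EC50 derived only for the more toxic compounds.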

[3] = tested on: Mycobacterium tuberculosis; experiment: Percent inhibition of Mycobacterium tuberculosis H37Rv at 6.25 µg/ml concentration in BACTEC 12B medium using microplate alamar blue assay; assay type: functional
Procedure, shortened: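 Primary screen at single concentration 6.25 μg/mL against M. tuberculosis H37Rv (ATCC 27294) in BACTEC 12B medium, read by microplate alamar blue assay; fluorescent compounds instead tested in BACTEC 460 radiometric system. Percent growth inhibition reported.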

[4] = tested on: K562; experiment: Cytostatic activity against chronic myelogenous leukemia cells (K-562) based on its ability to inhibit [3H]thymidine incorporation; assay type: functional, cell-based; conditions: Homo sapiens; procedure, shortened: as §1
[5] = tested on: K562; experiment: Cytostatic activity against chronic myelogenous leukemia cells (K-562) based on its ability to inhibit [3H]thymidine incorporation (at 1.0 g/ml); assay type: functional, cell-based; conditions: Homo sapiens
Procedure, shortened: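 K-562 leukemia cells; inhibition of [3H]thymidine incorporation measured at 1.00 μg/mL instead of the usual 10 μg/mL because of low compound solubility.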

[6] = tested on: Mycobacterium tuberculosis; experiment: Concentration effecting 90% reduction of Mycobacterium tuberculosis strain Erdman, growth in monolayers of mouse bone marrow macrophages after 7 days; assay type: functional; conditions: 168 h
[7] = tested on: Mycobacterium tuberculosis; experiment: Concentration effecting 99% reduction of Mycobacterium tuberculosis strain Erdman, growth in monolayers of mouse bone marrow macrophages after 7 days; assay type: functional; conditions: 168 h
[8] = tested on: Lacticaseibacillus casei; experiment: Minimum Inhibitory Concentration against drug-resistant strain of Lactobacillus casei; assay type: functional
[9] = Selectivity Index, SI = IC50:MIC.ND means not determined.; assay type: functional
[10] = tested on: Vero; experiment: Minimum inhibitory concentration for testing cytotoxicity in VERO cells; assay type: functional, cell-based; conditions: Chlorocebus sabaeus
Procedure, shortened: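 VERO cells exposed 72 h to compound at concentrations up to 62.5 μg/mL. Viability read by cellular MTT conversion to formazan, and an IC50 was derived.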

Compound: CO[C@H]1/C=C/O[C@@]2(C)Oc3c(C)c(O)c4c(O)c(c(/C=N/N5CCN(C)CC5)c(O)c4c3C2=O)NC(=O)/C(C)=C\C=C\[C@H](C)[C@H](O)[C@@H](C)[C@@H](O)[C@@H](C)[C@H](OC(C)=O)[C@@H]1C [RIFAMPIN]
- MIC [1]: 0.25 µg/mL (≈ 0.304 µM)

Compound: OC[C@H]1OC(n2cnc3c(-c4ccco4)nc(Cl)nc32)[C@H](O)[C@@H]1O (stereo partly drawn)
- IC50 [2]: 100 µg/mL (≈ 283 µM)
- Inhibition [3]: 7%

Compound: c1ccc(CCn2cnc3c(-c4ccco4)ncnc32)cc1
- IC50 [4]: 53 µg/mL (≈ 183 µM)

Compound: c1ccc(Cn2cnc3c(-c4ccccc4)ncnc32)cc1
- IC50 [5]: < 10 µg/mL

Compound: CC(=O)OC[C@H]1O[C@@H](Cn2cnc3c(-c4ccccc4)ncnc32)[C@H](OC(C)=O)[C@@H]1OC(C)=O
- Inhibition [3]: 4%

Compound: Clc1nc(-c2ccccc2)c2ncn(Cc3ccccc3)c2n1
- IC50 [2]: 76 µg/mL (≈ 237 µM)

Compound: OC[C@H]1OC(n2cnc3c(-c4ccco4)ncnc32)[C@H](O)[C@@H]1O (stereo partly drawn)
- Inhibition [3]: 0%

Compound: Cn1cnc2c(-c3ccco3)ncnc21
- IC50 [4]: < 10 µg/mL

Compound: c1ccc(-c2ncnc3c2ncn3C2CCOCC2)cc1
- IC50 [4]: < 10 µg/mL

Compound: Clc1nc(-c2ccco2)c2ncn(Cc3ccccc3)c2n1
- EC90 [6]: 0.038 µg/mL (≈ 0.122 µM)
- IC50 [2]: 27 µg/mL (≈ 86.9 µM)
- EC99 [7]: 8.46 µg/mL
- MIC [8]: > 10 µg/mL

Compound: OC[C@H]1O[C@@H](n2cnc3c(-c4ccccc4)ncnc32)[C@H](O)[C@@H]1O
- IC50 [4]: 99 µg/mL (≈ 302 µM)

Compound: c1csc(-c2[nH]cnc3ncnc2-3)c1
- IC50 [4]: < 10 µg/mL

Compound: c1coc(-c2ncnc3c2ncn3CC2CCCCC2)c1
- IC50 [4]: 60 µg/mL (≈ 213 µM)

Compound: c1ccc(Cn2cnc3c(-c4cccs4)ncnc32)cc1
- IC50 [5]: < 10 µg/mL
- Selectivity index [9]: > 1.6
- IC50 [10]: > 10 µg/mL

Compound: C=CCn1cnc2c(-c3ccco3)ncnc21
- IC50 [4]: 11 µg/mL (≈ 48.6 µM)

Compound: c1ccc(Cn2cnc3c(-c4ccco4)ncnc32)cc1 [9-BENZYL-6-(FURAN-2-YL)-9H-PURINE]
- Selectivity index [9]: 2.7
- IC50 [4]: 59 µg/mL (≈ 214 µM)
